From ChEMBL document CHEMBL2417530, “Coumarin derivatives protect against ischemic brain injury in rats” (Eur J Med Chem, 2013)
Activity calls are given as the source filed them. No cut-off for these calls is given here.

How the values were obtained:
Rattus norvegicus [1] = assay: In vivo neuroprotective activity in Sprague-Dawley rat transient middle cerebral artery occlusion model assessed as reduction of infarct size at 6 mg/kg, iv measured 24 hrs post reperfusion by TTC staining assay relative to vehicle-treated control; assay type: functional
Method in brief: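 Male Sprague-Dawley rats, 7 weeks, 260–280 g, under 10% chloral hydrate ip. Right MCA occluded 60 min by tip-burned 4-0 nylon thread via common carotid, then reperfused. Saline or drug given iv at reperfusion, ethanol as cosolvent. Killed 24 h later; six 2 mm slices in 1% TTC in PBS, 37 °C, 30 min. Infarct area traced as % of total area; n = 12.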

Rattus norvegicus [2] = assay: In vivo neuroprotective activity in Sprague-Dawley rat transient middle cerebral artery occlusion model assessed as reduction of brain-water content at 6 mg/kg, iv measured 24 hrs post reperfusion; assay type: functional, organism-based; parameters: dose 6 mg/kg
Method in brief: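 Male SD rats (7 weeks, 260-280 g) had 60 min transient right MCA occlusion with a nylon filament, then reperfusion. Saline or drug (1.5, 3.0, 6.0 mg/kg) was injected iv at reperfusion. Animals without neurological deficit were replaced. At 24 h brains were oven-dried at 110 °C for 24 h, and water content was taken as (wet−dry)/wet; n = 12.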

[3] = Cytotoxicity against rat PC12 cells assessed as cell proliferation at 10 uM by MTT assay relative to control; assay type: cell-based, PC-12; conditions: read-out: Activity
Method in brief: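 PC12 cells were grown in DMEM with 5% FBS, 5% horse serum and 2 mM glutamine at 37 °C, 5% CO2. They were seeded at 5×10^3 cells/well for 24 h, then exposed to 10 µM compound in full medium. Viability was read by MTT (5 mg/mL, 4 h) at 570 nm as % of control absorbance; n = 3.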

PC-12 = assay: Neuroprotective activity in rat PC12 cells assessed as attenuation of oxygen-glucose deprivation-induced cellular damage at 10 uM by MTT assay relative to control; assay type: functional
Method in brief: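 PC12 cells were seeded at 5×10^3/well for 24 h. OGD insult was low-glucose medium plus 5 mM sodium dithionite for 24 h, given together with 10 µM compound. MTT (5 mg/mL) was added for 4 h and absorbance read at 570 nm. Viability was expressed as % of full-medium control; n = 3.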

Row | Compound | Activity (Rattus norvegicus [1]) | Activity (Rattus norvegicus [2]) | viability at 10 µM [3] [%] | Activity (PC-12) [%]
1 | CC1=NN(c2ccccc2)C(=O)C1 | Active | Active |  | 
2 | Cc1c(N2CCN(C)CC2)c(=O)oc2cc(O)cc(OCCN3CCOCC3)c12 |  |  | 108 | 56.9
3 | Cc1c(N2CCN(C)CC2)c(=O)oc2cc(O)cc(OC3CCCCC3)c12 |  |  | 177 | 36.1
4 | Cc1c(N2CCN(C)CC2)c(=O)oc2cc(O)cc(OCCCN)c12 |  |  | 107 | 40.5
5 | COc1ccccc1N1CCN(c2c(C)c3c(O)cc(O)cc3oc2=O)CC1 |  |  | 102 | 46.8
6 | Cc1cc(O)c2c(C)c(N3CCN(C)CC3)c(=O)oc2c1 |  |  | 99.5 | 47.3
7 | Cc1ccc(COc2cc(O)cc3oc(=O)c(N4CCN(C)CC4)c(C)c23)c(C)c1 |  |  | 51.6 | 27.3
8 | COc1ccc2c(C)c(N3CCN(C)CC3)c(=O)oc2c1 |  |  | 100 | 43.7
9 | Cc1c(N2CCN(C(=O)C(F)(F)F)CC2)c(=O)oc2cc(O)cc(O)c12 |  |  | 97.4 | 49.3
10 | Cc1c(N2CCN(C)CC2)c(=O)oc2cc(O)cc(OCCN3CCCC3)c12 |  |  | 135 | 48.2
11 | Cc1c(N2CCN(C)CC2)c(=O)oc2cc(N(C)C)ccc12 |  |  | 97.8 | 45.8
12 | Cc1c(N2CCN(C)CC2)c(=O)oc2cc(O)cc(OCCN)c12 |  |  | 104 | 49.2
13 | Cc1c(N2CCN(C)CC2)c(=O)oc2cc(OCCN3CCOCC3)ccc12 |  |  | 101 | 49.3
14 | Cc1c(N2CCN(C)CC2)c(=O)oc2cc(O)cc(OCc3ccccn3)c12 |  |  | 116 | 44.2
15 | Cc1c(N2CCN(c3cccc(C(F)(F)F)c3)CC2)c(=O)oc2cc(O)cc(O)c12 |  |  | 103 | 46.5
16 | Cc1c(N2CCN(C(=S)Nc3cccc(F)c3)CC2)c(=O)oc2cc(O)cc(O)c12 |  |  | 101 | 48.8
17 | Cc1c(N2CCN(C(=O)Nc3ccccc3Oc3ccccc3)CC2)c(=O)oc2cc(O)cc(O)c12 |  |  | 97.9 | 49.3
18 | Cc1c(N2CCN(C)CC2)c(=O)oc2cc(O)ccc12 |  |  | 99 | 44.8
19 | Cc1c(N2CCN(C)CC2)c(=O)oc2cc(O)cc(OCCN(C)C)c12 |  |  | 104 | 61.5
20 | CC(=O)N1CCN(c2c(C)c3c(O)cc(O)cc3oc2=O)CC1 |  |  | 98.1 | 48.4
21 | Cc1c(N2CCN(C)CC2)c(=O)oc2cc(O)cc(OC3CCN(C(=O)OC(C)(C)C)CC3)c12 |  |  | 137 | 51.5

Row | Compound | Activity (Rattus norvegicus [1]) | Activity (Rattus norvegicus [2]) | viability at 10 µM [3] [%] | Activity (PC-12) [%]
22 | C=CC(=O)N1CCN(c2c(C)c3c(O)cc(O)cc3oc2=O)CC1 |  |  | 98.5 | 48.3
23 | CCN1CCN(c2c(C)c3c(O)cc(O)cc3oc2=O)CC1 |  |  | 101 | 46.4
24 | Cc1c(N2CCN(S(=O)(=O)c3ccccc3)CC2)c(=O)oc2cc(O)cc(O)c12 |  |  | 97.4 | 49.7
25 | Cc1c(N2CCN(c3ccc(F)cc3)CC2)c(=O)oc2cc(O)cc(O)c12 |  |  | 103 | 47
26 | Cc1c(N2CCN(Cc3cc4c(cc3Cl)OCO4)CC2)c(=O)oc2cc(O)cc(O)c12 |  |  | 97.2 | 44.6
27 | Cc1c(N2CCNCC2)c(=O)oc2cc(O)cc(O)c12 |  |  | 96.3 | 46.4
28 | Cc1c(CCC(=O)N2CCN(C)CC2)c(=O)oc2cc(O)cc(O)c12 |  |  | 97.5 | 46.1
29 | CCCCCCCCOc1cc(O)cc2oc(=O)c(N3CCN(C)CC3)c(C)c12 |  |  | 59.4 | 15.6
30 | CCC1CCC(Oc2ccc3c(C)c(N4CCN(C)CC4)c(=O)oc3c2)CC1 (configuration not stated) |  |  | 101 | 49.2
31 | Cc1c(N2CCN(C)CC2)c(=O)oc2cc(O)cc(O)c12 |  |  | 107 | 52.7
32 | Cc1c(N2CCN(C)CC2)c(=O)oc2cc3c(cc12)OCO3 |  |  | 101 | 47.9
33 | Cc1c(N2CCN(C)CC2)c(=O)oc2cc(OCCN3CCCC3)ccc12 |  |  | 104 | 44.9
34 | Cc1c(N2CCN(C(c3ccc(F)cc3)c3ccc(F)cc3)CC2)c(=O)oc2cc(O)cc(O)c12 |  |  | 102 | 47.8
35 | Cc1ccc(S(=O)(=O)NCCOc2cc(O)cc3oc(=O)c(N4CCN(C)CC4)c(C)c23)cc1 |  |  | 140 | 45.1
36 | Cc1c(N2CCN(C)CC2)c(=O)oc2cc(O)cc(OC(C)C)c12 |  |  | 119 | 51.8
37 | Cc1c(CC(=O)N2CCN(C)CC2)c(=O)oc2cc(O)cc(O)c12 |  |  | 97.7 | 46.7
38 | Cc1c(N2CCN(C)CC2)c(=O)oc2cc(O)cc(OCCCNC(=O)OC(C)(C)C)c12 |  |  | 153 | 15.8
39 | Cc1cccc(N2CCN(c3c(C)c4c(O)cc(O)cc4oc3=O)CC2)c1C |  |  | 103 | 47.1
40 | CCCCOc1cc(O)cc2oc(=O)c(N3CCN(C)CC3)c(C)c12 |  |  | 197 | 46.2
41 | Cc1c(N2CCN(C)CC2)c(=O)oc2cc(O)cc(OCCc3cccs3)c12 |  |  | 178 | 39.1
